The record followed here is ChEMBL document CHEMBL4402581, “Monohydrazone Based G-Quadruplex Selective Ligands Induce DNA Damage and Genome Instability in Human Cancer Cells” (J Med Chem, 2020).

Molecules are shown by their SMILES. Active and inactive are the calls of the source. The calls are words filed in the database; no cut-off is given here.

Assay [1] relates to Quadruplex DNA. The assay is described as follows: Stabilization of parallel Tel23 G4 quadruplex DNA assessed as change in melting temperature at 10 mol.equiv by circular dichroism melting assay. The class given is nucleic-acid assay. The gist of the method: (§1)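 CD melting from 20 to 100 °C at 1 °C/min, monitored at 264 nm (c-Kit1, c-Kit2, c-Myc, Tel23-p), 287 nm (Tel23-h) or 280 nm (hairpin). Ligand was at 10 mol equiv with folded DNA (15 μM G4, 30 μM hairpin). ΔTm is Tm with ligand minus Tm without, from curve fits, averaged over triplicates.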

The subject of assay [2] is Quadruplex DNA. The assay is described as follows: Stabilization of c-Kit1 G4 quadruplex DNA assessed as change in melting temperature at 10 mol.equiv by circular dichroism melting assay. The format is nucleic-acid assay. The gist of the method: as §1
In general terms: Circular dichroism is the unequal absorption of left and right circularly polarised light.

The test system of assay [3] is Quadruplex DNA. Put plainly: Effect on parallel Tel23 G4 quadruplex DNA architecture at 10 mol.equiv by circular dichroism spectral analysis. The class given is nucleic-acid assay. A digest of the protocol:
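CD spectra of 15 μM G4s or 30 μM hairpin in 20 mM K phosphate pH 7.0 with 5 mM KCl, after annealing. Recorded at 20 °C over 230–360 nm, three scans averaged, buffer baseline subtracted. Ligand was added at 10 mol equiv to the folded DNA from a 10 mM DMSO stock.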

Assay [4] has as its system Quadruplex DNA. The assay is described as follows: Binding affinity at FAM/TAMRA-tagged parallel Tel21 G4 quadruplex DNA assessed as melting temperature at 2 uM by FRET melting assay (reference value: 55.4 +/- 0.2 degreeC). The format is nucleic-acid assay. A digest of the protocol: (§2)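 Dual FAM/TAMRA-labelled oligos (0.2 μM) in 20 mM K phosphate pH 7.0 with 5 mM KCl, annealed 90 °C 5 min, slow-cooled overnight, held 4 °C 24 h. The Tel21 parallel form was annealed at high DNA concentration. Ligand 2 μM. Unlabelled ds12 duplex competitor at 0, 5 or 10 μM final. Tm was read from FRET melting curves.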

Assay [5] has as its system Quadruplex DNA. Put plainly: Stabilization of G4 quadruplex DNA in human U2OS cells assessed as change in size of BG4 foci at 2 uM incubated for 24 hrs by immunofluorescence microscopy. The format is cell-based.
Assay [6] relates to Quadruplex DNA. The assay is described as follows: Binding affinity at FAM/TAMRA-tagged parallel Tel21 G4 quadruplex DNA assessed as melting temperature at 2 uM in presence of 25 fold excess duplex DNA by FRET melting assay (reference value: 55.4 +/- 0.2 degreeC). The format is nucleic-acid assay. A digest of the protocol:
as §2

A short description of assay [7]: Stabilization of hairpin-duplex DNA assessed as change in melting temperature at 10 mol.equiv by circular dichroism melting assay. A digest of the protocol: as §1
Assay [8] concerns HeLa. Put plainly: Cytotoxicity against human HeLa cells assessed as reduction in cell viability incubated for 24 hrs followed by 48 hrs of recovery in drug free medium by MTT assay. The class given is functional, cell-based. A digest of the protocol: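 Cells grown in DMEM with 10% FBS and 1% glutamine at 37 °C, 5% CO2, and seeded 25 × 10^4 per well. Treatment began 24 h after seeding and lasted 1 or 24 h, followed by 48 h in drug-free medium. MTT was added for 1 h at 37 °C, then DMSO solubilization and absorbance at 595 nm. IC50 came from linear regression; two independent experiments, each in triplicate.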
In general terms: Tetrazolium assays rely on reduction of a dye to a coloured formazan, in cell work by metabolically active cells.

In assay [9] the test system is Quadruplex DNA. Put plainly: Stabilization of c-Myc G4 quadruplex DNA assessed as change in melting temperature at 10 mol.equiv by circular dichroism melting assay. The format is nucleic-acid assay. A digest of the protocol: as §1
For assay [10], the system named is Quadruplex DNA. The assay is described as follows: Displacement of Thiazole orange from parallel Tel23 G4 quadruplex DNA incubated for 3 mins by spectrofluorimetry relative to control. The class given is nucleic-acid assay. A digest of the protocol: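 Pre-folded DNA (0.25 μM) in K phosphate/KCl buffer was mixed with thiazole orange: 0.50 μM for G4s, 0.75 μM for duplex. Ligand was added stepwise from 0.5 to 10 equiv, with 3 min equilibration at 20 °C after each addition. Excitation 495 nm; emission read at 543 nm. Displacement % = 100 − (F/F0 × 100). DC50 is the concentration giving 50% displacement.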

Assay [11] deals with Quadruplex DNA. Put plainly: Stabilization of c-Kit2 G4 quadruplex DNA assessed as change in melting temperature at 10 mol.equiv by circular dichroism melting assay. The format is nucleic-acid assay. A digest of the protocol:
as §1

Usually IC50 stands for the concentration that gives 50% inhibition. Usually inhibition stands for the drop in the measured response relative to a control, in per cent. In the case of `CC(C)(C)c1cc(/C=N/NC(=N)N)c(O)c(/C=C2/C(=O)Nc3c2ccc2ccccc32)c1.Cl`, the outcome in [1], in assay [2], in assay [7], in assay [9] and in [11] was Active. Moreover, the result in [3] and in [5] was inactive. Further, the Tm in assay [4] was 68.6 °C; in assay [6], 67.7 °C. For the same molecule, the IC50 in assay [8] worked out at 750 nM. Further, the inhibition in [10] was 80%.
